Measured values reported in ChEMBL document CHEMBL1629475, “Synthesis of new chalcone derivatives containing a rhodanine-3-acetic acid moiety with potential anti-bacterial activity” (2010).
≈ marks a conversion by molar mass, not a printed value. Calls of active or inactive are those of the source. No cut-off for these calls is given here.

Experiments:
Staphylococcus aureus [1] = experiment: Antibacterial activity against Staphylococcus aureus RN 4220 after 20 hrs by twofold serial dilution technique; assay type: functional; conditions: RN 4220, 20 h
In short: (§1)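 Inoculum was 10⁵ CFU/mL. MIC was read after 20 h at 37 °C. The MRSA and QRSA strains were multidrug-resistant clinical isolates. Oxacillin and norfloxacin served as positive controls.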

Staphylococcus aureus [2] = experiment: Antibacterial activity against Staphylococcus aureus KCTC 503 after 20 hrs by twofold serial dilution technique; assay type: functional; conditions: KCTC 503, 20 h; in short: as §1
Staphylococcus aureus [3] = experiment: Antibacterial activity against Staphylococcus aureus KCTC 209 after 20 hrs by twofold serial dilution technique; assay type: functional; conditions: KCTC 209, 20 h; in short: as §1
Streptococcus mutans [4] = experiment: Antibacterial activity against Streptococcus mutans KCTC 3065 after 20 hrs by twofold serial dilution technique; assay type: functional; conditions: KCTC 3065, 20 h
In short: (§2)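 Inoculum was 10⁵ CFU/mL, and MIC was read after incubation at 37 °C for 20 h. Oxacillin and norfloxacin were the positive controls.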

Streptococcus mutans [5] = experiment: Antibacterial activity against Streptococcus mutans KCTC 3289 after 20 hrs by twofold serial dilution technique; assay type: functional; conditions: KCTC 3289, 20 h; in short: as §2
Escherichia coli [6] = experiment: Antibacterial activity against Escherichia coli 1924 after 20 hrs by twofold serial dilution technique; assay type: functional; conditions: Escherichia coli, 1924, 20 h; in short: as §1
Escherichia coli [7] = experiment: Antibacterial activity against Escherichia coli 1356 after 20 hrs by twofold serial dilution technique; assay type: functional; conditions: Escherichia coli, 1356, 20 h; in short: as §1
Staphylococcus aureus [8] = experiment: Antibacterial activity against Staphylococcus aureus MRSA CCARM 3167 after 20 hrs by twofold serial dilution technique; assay type: functional; conditions: MRSA CCARM 3167, 20 h; in short: as §1
Staphylococcus aureus [9] = experiment: Antibacterial activity against Staphylococcus aureus MRSA CCARM 3506 after 20 hrs by twofold serial dilution technique; assay type: functional; conditions: MRSA CCARM 3506, 20 h; in short: as §1
Staphylococcus aureus [10] = experiment: Antibacterial activity against Staphylococcus aureus QRSA CCARM 3505 after 20 hrs by twofold serial dilution technique; assay type: functional; conditions: QRSA CCARM 3505, 20 h; in short: as §1
Staphylococcus aureus [11] = experiment: Antibacterial activity against Staphylococcus aureus QRSA CCARM 3519 after 20 hrs by twofold serial dilution technique; assay type: functional; conditions: QRSA CCARM 3519, 20 h; in short: as §1
Escherichia coli [12] = experiment: Antibacterial activity against Escherichia coli 1356 at 64 ug/ml; assay type: functional, organism-based
Escherichia coli [13] = experiment: Antibacterial activity against Escherichia coli 1924 at 64 ug/ml; assay type: functional, organism-based

SMILES	MIC (Staphylococcus aureus [1]) [µg/mL]	MIC (Staphylococcus aureus [2]) [µg/mL]	MIC (Staphylococcus aureus [3]) [µg/mL]	MIC (Streptococcus mutans [4]) [µg/mL]	MIC (Streptococcus mutans [5]) [µg/mL]	MIC (Escherichia coli [6]) [µg/mL]	MIC (Escherichia coli [7]) [µg/mL]	MIC (Staphylococcus aureus [8]) [µg/mL]	MIC (Staphylococcus aureus [9]) [µg/mL]	MIC (Staphylococcus aureus [10]) [µg/mL]	MIC (Staphylococcus aureus [11]) [µg/mL]	Activity (Escherichia coli [12])	Activity (Escherichia coli [13])
O=C(O)CN1C(=O)/C(=C\c2ccc(/C=C/C(=O)c3ccc(Cl)cc3Cl)cc2)SC1=S	2 (≈ 4.18 µM)	2 (≈ 4.18 µM)	2 (≈ 4.18 µM)	2 (≈ 4.18 µM)	2 (≈ 4.18 µM)	> 64	> 64	2 (≈ 4.18 µM)	2 (≈ 4.18 µM)	2 (≈ 4.18 µM)	2 (≈ 4.18 µM)	inactive	inactive
O=Cc1ccc(/C=C/C(=O)c2ccc(Cl)cc2Cl)cc1	64 (≈ 210 µM)	64 (≈ 210 µM)	64 (≈ 210 µM)	> 64	> 64	> 64	> 64					inactive	inactive
O=C(O)CN1C(=O)/C(=C\c2ccc(/C=C/C(=O)c3cccc(Cl)c3)cc2)SC1=S	64 (≈ 144 µM)	64 (≈ 144 µM)	64 (≈ 144 µM)	64 (≈ 144 µM)	64 (≈ 144 µM)	> 64	> 64					inactive	inactive
COCOc1cccc(C(=O)/C=C/c2ccc(/C=C3/SC(=S)N(CC(=O)O)C3=O)cc2)c1	> 64	> 64	> 64	> 64	> 64	> 64	> 64					inactive	inactive
O=C(O)CN1C(=O)/C(=C\c2ccc(/C=C/C(=O)c3ccc(Cl)cc3)cc2)SC1=S	4 (≈ 9.01 µM)	4 (≈ 9.01 µM)	4 (≈ 9.01 µM)	4 (≈ 9.01 µM)	4 (≈ 9.01 µM)	> 64	> 64	4 (≈ 9.01 µM)	4 (≈ 9.01 µM)	4 (≈ 9.01 µM)	4 (≈ 9.01 µM)	inactive	inactive
Cc1ccc(C(=O)/C=C/c2ccc(/C=C3/SC(=S)N(CC(=O)O)C3=O)cc2)cc1	64 (≈ 151 µM)	64 (≈ 151 µM)	64 (≈ 151 µM)	64 (≈ 151 µM)	64 (≈ 151 µM)	> 64	> 64					inactive	inactive
COc1cccc(C(=O)/C=C/c2ccc(/C=C3/SC(=S)N(CC(=O)O)C3=O)cc2)c1	8 (≈ 18.2 µM)	8 (≈ 18.2 µM)	8 (≈ 18.2 µM)	8 (≈ 18.2 µM)	8 (≈ 18.2 µM)	> 64	> 64	8 (≈ 18.2 µM)	8 (≈ 18.2 µM)	8 (≈ 18.2 µM)	8 (≈ 18.2 µM)	inactive	inactive
O=C(O)CN1C(=O)/C(=C\c2ccc(/C=C/C(=O)c3cccc(F)c3)cc2)SC1=S	64 (≈ 150 µM)	64 (≈ 150 µM)	64 (≈ 150 µM)	64 (≈ 150 µM)	64 (≈ 150 µM)	> 64	> 64					inactive	inactive
COCOc1ccc(C(=O)/C=C/c2ccc(/C=C3/SC(=S)N(CC(=O)O)C3=O)cc2)cc1	> 64	> 64	> 64	> 64	> 64	> 64	> 64					inactive	inactive
O=C(O)CN1C(=O)/C(=C\c2ccc(/C=C/C(=O)c3ccccc3)cc2)SC1=S	32 (≈ 78.1 µM)	32 (≈ 78.1 µM)	32 (≈ 78.1 µM)	64 (≈ 156 µM)	64 (≈ 156 µM)	> 64	> 64					inactive	inactive
Cc1ccc(C(=O)/C=C/c2ccc(/C=C3/SC(=S)N(CC(=O)O)C3=O)cc2)c(C)c1	4 (≈ 9.14 µM)	4 (≈ 9.14 µM)	4 (≈ 9.14 µM)	4 (≈ 9.14 µM)	8 (≈ 18.3 µM)	> 64	> 64	4 (≈ 9.14 µM)	4 (≈ 9.14 µM)	4 (≈ 9.14 µM)	4 (≈ 9.14 µM)	inactive	inactive
CC(=O)Nc1ccc(C(=O)/C=C/c2ccc(/C=C3/SC(=S)N(CC(=O)O)C3=O)cc2)cc1	> 64	> 64	> 64	> 64	> 64	> 64	> 64					inactive	inactive
O=C(O)CN1C(=O)/C(=C\c2ccc(/C=C/C(=O)c3ccc([N+](=O)[O-])cc3)cc2)SC1=S	4 (≈ 8.8 µM)	4 (≈ 8.8 µM)	4 (≈ 8.8 µM)	8 (≈ 17.6 µM)	8 (≈ 17.6 µM)	> 64	> 64	4 (≈ 8.8 µM)	4 (≈ 8.8 µM)	4 (≈ 8.8 µM)	4 (≈ 8.8 µM)	inactive	inactive
Cc1onc(-c2ccccc2)c1C(=O)N[C@@H]1C(=O)N2[C@@H]1SC(C)(C)[C@@H]2C(=O)O [OXACILLIN]	1 (≈ 2.49 µM)	1 (≈ 2.49 µM)	1 (≈ 2.49 µM)	1 (≈ 2.49 µM)	1 (≈ 2.49 µM)	> 64	> 64	> 64	> 64	1 (≈ 2.49 µM)	1 (≈ 2.49 µM)		
O=C(O)CN1C(=O)/C(=C\c2ccc(/C=C/C(=O)c3ccc(F)cc3)cc2)SC1=S	4 (≈ 9.36 µM)	4 (≈ 9.36 µM)	4 (≈ 9.36 µM)	4 (≈ 9.36 µM)	4 (≈ 9.36 µM)	> 64	> 64	4 (≈ 9.36 µM)	4 (≈ 9.36 µM)	4 (≈ 9.36 µM)	4 (≈ 9.36 µM)	inactive	inactive
CCn1cc(C(=O)O)c(=O)c2cc(F)c(N3CCNCC3)cc21 [NORFLOXACIN]	2 (≈ 6.26 µM)	2 (≈ 6.26 µM)	4 (≈ 12.5 µM)	1 (≈ 3.13 µM)	1 (≈ 3.13 µM)	16 (≈ 50.1 µM)	16 (≈ 50.1 µM)	8 (≈ 25.1 µM)	4 (≈ 12.5 µM)	> 64	> 64		
COc1ccc(C(=O)/C=C/c2ccc(/C=C3/SC(=S)N(CC(=O)O)C3=O)cc2)cc1	64 (≈ 146 µM)	64 (≈ 146 µM)	64 (≈ 146 µM)	64 (≈ 146 µM)	64 (≈ 146 µM)	> 64	> 64					inactive	inactive
